Test results reported in ChEMBL document CHEMBL1132294, “Derivatives of the new ring system indolo[1,2-c]benzo[1,2,3]triazine with potent antitumor and antimicrobial activity” (J Med Chem, 1999).
≈ marks a conversion by molar mass, not a printed value.

Columns and labels:
MOLT-4 = test: Antitumor activity was evaluated against leukemia cell line MOLT-4(human acute T lymphoblastic leukemia); type: functional, cell-based
How it was run: (§1)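 Exponentially growing leukemia/lymphoma cells resuspended at 1×10⁵ cells/mL in RPMI with serial drug dilutions. Viability by MTT after 4 days at 37 °C. Concentration giving 50% growth inhibition versus untreated controls found by linear regression. Mean of at least three experiments.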

WIL2-NS = test: Antitumor activity was evaluated against lymphoma cell line Wil2-NS (human splenic B lymphoblastoid cells).; type: functional, cell-based; how it was run: as §1
[1] = system: Mycobacterium tuberculosis; test: Antibacterial activity was evaluated against Mycobacterium tuberculosis (clinical isolate 1104); type: functional
How it was run: (§2)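 Broth microdilution in Middlebrook 7H9 with 0.5% glycerol and 10% OADC, containing serial concentrations of compound (diluted in medium from a DMSO solution). Plates were incubated 9 days at 37 °C, and viable bacteria were read by MTT. MIC is the mean of at least three separate experiments.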

IMR-32 = test: Antitumor activity was evaluated against human neuroblastoma cell line IMR-32.; type: functional, cell-based
How it was run: (§3)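 Solid-tumour and KB lines: exponentially growing cells seeded at 5×10⁴ cells/mL, allowed to adhere 16 h, then serial drug dilutions added. Viability by MTT after 4 days. Growth expressed as % of untreated controls, 50% inhibitory concentration by linear regression. Untreated cells undergo at least three rounds of multiplication.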

L1210 = test: Antitumor activity was evaluated against leukemia cell line L1210 (mouse leukemia).; type: functional, cell-based; how it was run: as §1
[2] = system: Mycobacterium tuberculosis; test: Antibacterial activity was evaluated against Mycobacterium tuberculosis (ATCC); type: functional; how it was run: as §2
Trichophyton benhamiae = test: Antimycotic activity against Trichophyton mentagrophytes was evaluated. MIC was defined as compound concentration at which no macroscopic signs of fungal growth were detected.; type: functional, Arthroderma benhamiae
How it was run: (§4)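 Yeast inocula from 30 h Sabouraud dextrose broth cultures at 37 °C, diluted to 5×10³ cells/mL. Dermatophyte inocula from 5-day cultures, homogenized and diluted to 0.05 OD₅₉₀/mL. Inocula added to medium with serial dilutions, incubated at 37 °C, read visually at 2 days (yeast) or 3 days (dermatophytes). Mean of at least three experiments.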

Salmonella = test: Antibacterial activity was evaluated against salmonella.; type: functional
How it was run: (§5)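 Recent clinical isolates grown in nutrient broth, pH 7.2, inoculum 10³ bacterial cells/tube, with serial compound dilutions. […] Mean of at least three separate experiments.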

Mycobacterium = test: Antibacterial activity was evaluated against MAC (Mycobacterium Avium Complex ); type: functional
How it was run: (§6)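 Mycobacterial suspension (turbidity of 1 McFarland standard, 10⁸ CFU/mL) added to Middlebrook 7H9 with 0.5% glycerol, 10% OADC and serial compound dilutions. Incubated at 37 °C, 1 day for M. smegmatis and M. fortuitum, 9 days for MAC. Viable mycobacteria counted by MTT. MIC given as mean of at least three separate experiments.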

[3] = system: Mycolicibacterium fortuitum; test: Antibacterial activity was evaluated against Mycobacterium fortuitum.; type: functional; how it was run: as §6
Streptococcus = test: Antibacterial activity was evaluated against streptococcus.; type: functional; how it was run: as §5
Aspergillus fumigatus = test: Antimycotic activity against Aspergillus fumigatus was evaluated as compound minimum inhibitory concentration at which no macroscopic signs of fungal growth were detected.; type: functional
[4] = system: Mycolicibacterium smegmatis; test: Antibacterial activity was evaluated against Mycobacterium smegmatis; type: functional; how it was run: as §6
5637 = test: Antitumor activity was evaluated against human bladder carcinoma cell line 5637.; type: functional, cell-based; how it was run: as §3
Shigella = test: Antibacterial activity was evaluated against shigella.; type: functional; how it was run: as §5
Cryptococcus neoformans = test: Antimycotic activity against Cryptococcus neoformans was evaluated. MIC was defined as compound concentration at which no macroscopic signs of fungal growth were detected.; type: functional; how it was run: as §4
Candida albicans = test: Antimycotic activity against Candida albicans was evaluated as minimum inhibitory concentration of compound at which no macroscopic signs of fungal growth were detected; type: functional; how it was run: as §4
ACHN = test: Antitumor activity was evaluated against human renal adenocarcinoma cell line ACHN.; type: functional, cell-based; how it was run: as §3
MT4 = test: Antitumor activity was evaluated against leukemia cell line MT-4(human CD4+ T cells expressing the TAT gene of HTLV-1).; type: functional, cell-based; how it was run: as §1
Candida parapsilosis [5] = test: Antimycotic activity against Candida parapsilosis was evaluated. MIC was defined as compound concentration at which no macroscopic signs of fungal growth were detected.; type: functional; conditions: Lodderomyces parapsilosis; how it was run: as §4
Staphylococcus = test: Antibacterial activity was evaluated against staphylococcus; type: functional; how it was run: as §5
CCRF-CEM = test: Antitumor activity was evaluated against leukemia cell line CCRF-CEM(human acute T lymphoblastic leukemia).; type: functional, cell-based
How it was run: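 Exponentially growing leukemia/lymphoma cells resuspended at 1×10⁵ cells/mL in RPMI with serial drug dilutions. Viability by MTT after 4 days at 37 °C. Mean of at least three experiments.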

CCRF-SB = test: Antitumor activity was evaluated against leukemia cell line CCRF-SB(human acute B lymphoblastic leukemia).; type: functional, cell-based; how it was run: as §1
CHO-K1 = test: Antitumor activity was evaluated against Chinese hamster ovary carcinoma cell line CHO-K1.; type: functional, cell-based; conditions: Cricetulus griseus; how it was run: as §3
HeLa = test: Antitumor activity was evaluated against human cervix carcinoma cell line HeLa.; type: functional, cell-based; how it was run: as §3
HT-29 = test: Antitumor activity was evaluated against human colon adenocarcinoma cell line HT-29.; type: functional, cell-based; how it was run: as §3
Candida tropicalis = test: Antimycotic activity against Candida paratropicalis was evaluated. MIC was defined as compound concentration at which no macroscopic signs of fungal growth were detected.; type: functional; how it was run: as §4
Lymphoblastoid cell = test: Cytotoxicity was evaluated against lymphoblastoid cell line.; type: functional; conditions: Homo sapiens
Candida parapsilosis [6] = test: Antimycotic activity against Candida parapsilosis was evaluated as compound concentration at which no macroscopic signs of fungal growth were detected; type: functional; conditions: Lodderomyces parapsilosis; how it was run: as §4
Homo sapiens [7] = organism: Homo sapiens; test: In vitro Antiproliferative activity against peripheral blood lymphocytes (PBL) after stimulating PBL with PHA and then resuspending in IL-2-containing medium in the presence of compound.; type: functional
How it was run: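 PBL from HIV-negative donors, isolated on Ficoll-Hypaque and rested overnight. Stimulated with PHA 2.5 μg/mL for 24 h, diluted to 1×10⁵ cells/mL in medium with PHA, IL-2 50 U/mL and compound. Viable cells counted after 6 days. Mean ±SD of three experiments.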

Homo sapiens [8] = organism: Homo sapiens; test: In vitro Antiproliferative activity against peripheral blood lymphocytes (PBL) by treating PBL with compound for 3 days, then stimulating with PHA and then resuspending in compound free medium.; type: functional; conditions: 72 h
How it was run: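 Resting donor PBL held at 1×10⁶ cells/mL and treated with compound for up to 3 days, then washed. Stimulated with PHA for 24 h, diluted to 1×10⁵ cells/mL in drug-free medium with PHA and IL-2. Viability read after 6 days at 37 °C. Mean ±SD of three experiments.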

KB [9] = test: Antiproliferative activity against drug-resistant tumor cell line KBwt.; type: functional, cell-based; conditions: Homo sapiens; how it was run: as §3
KB [10] = test: Antiproliferative activity against drug-resistant tumor cell line KBMDR.; type: functional, cell-based; conditions: Homo sapiens; how it was run: as §3
KB [11] = test: Antiproliferative activity against drug-resistant tumor cell line KBV20C.; type: functional, cell-based; conditions: Homo sapiens; how it was run: as §3
KB [12] = test: Antiproliferative activity against drug-resistant tumor cell line KBCamp.; type: functional, cell-based; conditions: Homo sapiens; how it was run: as §3
KB [13] = test: Antiproliferative activity against drug-resistant tumor cell line KB7D.; type: functional, cell-based; conditions: Homo sapiens; how it was run: as §3

| SMILES | IC50 (MOLT-4) [nM] | IC50 (WIL2-NS) [nM] | MIC [1] [µM] | IC50 (IMR-32) [nM] | IC50 (L1210) [nM] | MIC [2] [µM] | MIC (Trichophyton benhamiae) [µM] | MIC (Salmonella) [µM] | MIC (Mycobacterium) [µM] | MIC [3] [µM] | MIC (Streptococcus) [µM] | MIC (Aspergillus fumigatus) [µM] | MIC [4] [µM] | IC50 5637 [nM] | MIC (Shigella) [µM] | MIC (Cryptococcus neoformans) [µM] | MIC (Candida albicans) [µM] | IC50 (ACHN) [nM] | IC50 (MT4) [nM] | MIC (Staphylococcus) [µM] | further results |
| --- | --- | --- | --- | --- | --- | --- | --- | --- | --- | --- | --- | --- | --- | --- | --- | --- | --- | --- | --- | --- | --- |
| O=Nc1c2ccccc2n2nnc3ccccc3c12 | 2300 | 4400 | 7.4 (≈ 1.84 µg/mL) | 3300 | 12000 | 4.6 (≈ 1.14 µg/mL) | 9.4 (≈ 2.33 µg/mL) | 25 (≈ 6.21 µg/mL) | 1.2 (≈ 0.298 µg/mL) | > 5 | 0.8 (≈ 0.199 µg/mL) | 19 (≈ 4.72 µg/mL) | 2.5 (≈ 0.621 µg/mL) | 4200 | 25 (≈ 6.21 µg/mL) | 3.1 (≈ 0.77 µg/mL) | 19 (≈ 4.72 µg/mL) | 12000 | 1400 | 0.8 (≈ 0.199 µg/mL) | MIC (Candida parapsilosis [5]): 19 µM (≈ 4.72 µg/mL); IC50 (CCRF-CEM): 7000 nM; IC50 (CCRF-SB): 7400 nM; IC50 (CHO-K1): 45000 nM; IC50 (HeLa): 10000 nM; IC50 (HT-29): 50000 nM; MIC (Candida tropicalis): 19 µM (≈ 4.72 µg/mL) |
| O=Nc1c2ccccc2n2nnc3cc(Cl)ccc3c12 | 1100 | 800 | 5.9 (≈ 1.67 µg/mL) | 2200 | 2400 | 4.4 (≈ 1.24 µg/mL) | 50 (≈ 14.1 µg/mL) | > 200 | 0.6 (≈ 0.17 µg/mL) | > 5 | 0.4 (≈ 0.113 µg/mL) | 6.2 (≈ 1.75 µg/mL) | > 5 | 2600 | > 200 | 1.6 (≈ 0.452 µg/mL) | 12 (≈ 3.39 µg/mL) | 7600 | 900 | 0.4 (≈ 0.113 µg/mL) | MIC (Candida parapsilosis [5]): 3 µM (≈ 0.848 µg/mL); IC50 (CCRF-CEM): 1800 nM; IC50 (CCRF-SB): 2800 nM; IC50 (CHO-K1): 9300 nM; IC50 (HeLa): 9200 nM; IC50 (HT-29): 35000 nM; MIC (Candida tropicalis): 25 µM (≈ 7.07 µg/mL) |
| Cc1ccc2nnn3c4ccccc4c(N=O)c3c2c1 | 500 | 800 | 9.2 (≈ 2.41 µg/mL) | 2800 | 1700 | 9.3 (≈ 2.44 µg/mL) | > 200 | > 200 | 5 (≈ 1.31 µg/mL) | > 5 | 0.8 (≈ 0.21 µg/mL) | > 200 | > 5 | 1900 | > 200 | > 200 | > 200 | 8700 | 1300 | 0.4 (≈ 0.105 µg/mL) | CC50 (Lymphoblastoid cell): 900 nM; MIC (Candida parapsilosis [6]): > 200 µM; CC50 (Homo sapiens [7]): 500 nM; IC50 (CCRF-CEM): 500 nM; IC50 (CCRF-SB): 700 nM; IC50 (CHO-K1): 6500 nM; IC50 (HeLa): 9500 nM; CC50 (Homo sapiens [8]): 600 nM; IC50 (HT-29): 3100 nM; MIC (Candida tropicalis): > 200 µM |
| O=Nc1c2cc(Cl)ccc2n2nnc3ccccc3c12 | 200 | 200 | > 10 | 800 | 700 | 4.7 (≈ 1.33 µg/mL) | > 200 | > 200 | 0.6 (≈ 0.17 µg/mL) | > 5 | 0.8 (≈ 0.226 µg/mL) | > 200 | > 5 | 300 | > 200 | > 200 | > 200 | 2600 | 500 | 0.4 (≈ 0.113 µg/mL) | CC50 (Lymphoblastoid cell): 350 nM; IC50 (KB [9]): 1800 nM; IC50 (KB [10]): 1100 nM; IC50 (KB [11]): 2100 nM; IC50 (KB [12]): 1900 nM; MIC (Candida parapsilosis [6]): > 200 µM; IC50 (KB [13]): 1700 nM; CC50 (Homo sapiens [7]): 200 nM; IC50 (CCRF-CEM): 80 nM; IC50 (CCRF-SB): 400 nM; IC50 (CHO-K1): 1600 nM; IC50 (HeLa): 2700 nM; CC50 (Homo sapiens [8]): 900 nM; IC50 (HT-29): 1300 nM; MIC (Candida tropicalis): > 200 µM |
